# Data published in publication PMC12640659 (Chemmedchem, 2025).
# Tested on: E. coli ATCC 10536
# Assay: Antibacterial resazurin assay, E. coli
# Type: cell-based, Escherichia coli
# Settings: Escherichia coli, ATCC10536, 6 h, read-out: MIC E. coli
# Method in brief: (§1)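 Twofold dilutions of test compound (100–0.78 μM) were incubated with mid-log bacteria in LB broth at 37 °C for 6 h. Precultures were grown in LB for P. aeruginosa, S. aureus and E. coli, and in TSB for A. baumannii and K. pneumoniae. Cultures were diluted 1:1000, except S. aureus at 1:500. Resazurin (0.13 mg mL−1 solution) was added for 15–30 min and fluorescence read at 560/590 nm. Assays were run in duplicate with novobiocin and nalidixic acid controls, and MIC was fitted by nonlinear regression.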
row,Compound,MIC [µM]
1,"C[C@@H](N)[C@H](O)CCCCCCCC(=O)CCCCCCCCCCCCCC[C@@H](O[C@@H]1O[C@H](CO)[C@H](O)[C@H](O)[C@H]1O)[C@@H](C)N [Compound 2, rhizochalin]",6.15 ± 0.04
2,"CCn1cc(C(=O)O)c(=O)c2ccc(C)nc21 [Nalidixic acid, reference compound]",0.47 ± 0.22

# Same assay, conditions: resazurin, 6 h; mean ± SD
row,Compound,MIC E. coli [µM]
1,"CC(N)C(O)CCCCCCCCCCCCCCC(=O)CCCCCCCC(O)C(C)N (stereo not shown) [Compound 2b, rhizochalinin]",49.1 ± 3.42
2,oceanin [Compound 4b],>50
3,pentaperbenzoyl oceanin [Compound 4c],>50
4,pentaperbenzoyl rhizochalinin C [Compound 3c],>50
5,rhizochalinin C [Compound 3b],>50
6,tetraperbenzoyl rhizochalinin [Compound 2c],>50

# Tested on: HCC70 TNBC cell line
# Assay: Resazurin cytotoxicity assay, HCC70
# Type: cell-based
# Settings: Homo sapiens, HCC70, 96 h, read-out: IC50 HCC70
# Method in brief: (§2)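 Cells were seeded at 5.0 × 10^3 per well and left to attach overnight at 37 °C, 9% CO2, then treated with test compound for 96 h. A […] resazurin solution was added for 2–4 h at 37 °C and fluorescence read at ex 560/em 590 nm. Assays were run in triplicate, and IC50 was obtained by nonlinear regression.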
row,Compound,IC50 [µM]
1,"C[C@@H](N)[C@H](O)CCCCCCCC(=O)CCCCCCCCCCCCCC[C@@H](O[C@@H]1O[C@H](CO)[C@H](O)[C@H](O)[C@H]1O)[C@@H](C)N [Compound 2, rhizochalin]",1.94 ± 1.13

# Same assay, conditions: read-out: IC50 HCC70; resazurin, 96 h; mean ± SD (n = 3)
row,Compound,IC50 [µM]
1,"N.N.[Cl][Pt][Cl] [Cisplatin, reference compound]",2.6 ± 1.2
2,"CC(N)C(O)CCCCCCCCCCCCCCC(=O)CCCCCCCC(O)C(C)N (stereo not shown) [Compound 2b, rhizochalinin]",4.97 ± 1.2
3,oceanin [Compound 4b],117 ± 1.4
4,rhizochalinin C [Compound 3b],6.43 ± 1.1

# Same assay, conditions: selectivity index versus nontumorigenic MCF12A
row,Compound,SI (HCC70)
1,"N.N.[Cl][Pt][Cl] [Cisplatin, reference compound]",4.5
2,"C[C@@H](N)[C@H](O)CCCCCCCC(=O)CCCCCCCCCCCCCC[C@@H](O[C@@H]1O[C@H](CO)[C@H](O)[C@H](O)[C@H]1O)[C@@H](C)N [Compound 2, rhizochalin]",2.2
3,"CC(N)C(O)CCCCCCCCCCCCCCC(=O)CCCCCCCC(O)C(C)N (stereo not shown) [Compound 2b, rhizochalinin]",4.2
4,oceanin [Compound 4b],0.6
5,rhizochalinin C [Compound 3b],4.5

# Tested on: E. coli ATCC 10536
# Assay: Time-kill kinetics, E. coli
# Type: cell-based, Escherichia coli
# Settings: at 1x and 4x MICs, up to 5 h
# Method in brief: (§3)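 At 0.5, 1, 2, 3, 4 and 5 h, samples were pelleted, resuspended in 10 mM MgSO4 and serially diluted tenfold. Dilutions were spotted on LB agar for 16 h at 37 °C, and growth was compared visually with the untreated control.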
row,Compound,"Bactericidal endpoint, E. coli, in words"
1,"CCn1cc(C(=O)O)c(=O)c2ccc(C)nc21 [Nalidixic acid, reference compound]",did not achieve bactericidal endpoints

# Tested on: A. baumannii ATCC 19606
# Assay: Antibacterial resazurin assay, A. baumannii
# Type: cell-based, Acinetobacter baumannii
# Settings: Acinetobacter baumannii, ATCC19606, 6 h, read-out: MIC A. baumannii
# Method in brief: as §1
row,Compound,MIC [µM]
1,"C[C@@H](N)[C@H](O)CCCCCCCC(=O)CCCCCCCCCCCCCC[C@@H](O[C@@H]1O[C@H](CO)[C@H](O)[C@H](O)[C@H]1O)[C@@H](C)N [Compound 2, rhizochalin]",6.29 ± 0.02
2,"CCn1cc(C(=O)O)c(=O)c2ccc(C)nc21 [Nalidixic acid, reference compound]",1.28 ± 0.92

# Same assay, conditions: resazurin, 6 h; mean ± SD
row,Compound,MIC A. baumannii [µM]
1,"CC(N)C(O)CCCCCCCCCCCCCCC(=O)CCCCCCCC(O)C(C)N (stereo not shown) [Compound 2b, rhizochalinin]",55.7 ± 0.85
2,oceanin [Compound 4b],>50
3,pentaperbenzoyl oceanin [Compound 4c],>50
4,pentaperbenzoyl rhizochalinin C [Compound 3c],>50
5,rhizochalinin C [Compound 3b],>50
6,tetraperbenzoyl rhizochalinin [Compound 2c],>50

# Tested on: K. pneumoniae ST512‐K30BO
# Assay: Antibacterial resazurin assay, drug-resistant K. pneumoniae
# Type: cell-based, Klebsiella pneumoniae
# Settings: Klebsiella pneumoniae, 6 h, read-out: MIC K. pneumoniae
# Method in brief: as §1
row,Compound,MIC [µM]
1,"C[C@@H](N)[C@H](O)CCCCCCCC(=O)CCCCCCCCCCCCCC[C@@H](O[C@@H]1O[C@H](CO)[C@H](O)[C@H](O)[C@H]1O)[C@@H](C)N [Compound 2, rhizochalin]",8.52 ± 3.1
2,"CCn1cc(C(=O)O)c(=O)c2ccc(C)nc21 [Nalidixic acid, reference compound]",28.8 ± 1.09

# Same assay, conditions: resazurin, 6 h; drug‐resistant ST512 strain; sixth column pair of SI-15
row,Compound,MIC K. pneumoniae [µM]
1,"CC(N)C(O)CCCCCCCCCCCCCCC(=O)CCCCCCCC(O)C(C)N (stereo not shown) [Compound 2b, rhizochalinin]",23.78 ± 0.15
2,oceanin [Compound 4b],>50
3,pentaperbenzoyl oceanin [Compound 4c],>50
4,pentaperbenzoyl rhizochalinin C [Compound 3c],>50
5,rhizochalinin C [Compound 3b],>50
6,tetraperbenzoyl rhizochalinin [Compound 2c],>50

# Tested on: MCF‐7 hormone receptor‐positive breast cancer cell line
# Assay: Resazurin cytotoxicity assay, MCF7
# Type: cell-based
# Settings: Homo sapiens, MCF7, 96 h, read-out: IC50 MCF7
# Method in brief: as §2
row,Compound,IC50 [µM]
1,"C[C@@H](N)[C@H](O)CCCCCCCC(=O)CCCCCCCCCCCCCC[C@@H](O[C@@H]1O[C@H](CO)[C@H](O)[C@H](O)[C@H]1O)[C@@H](C)N [Compound 2, rhizochalin]",2.43 ± 1.17

# Same assay, conditions: read-out: IC50 MCF7; resazurin, 96 h; mean ± SD (n = 3)
row,Compound,IC50 [µM]
1,"N.N.[Cl][Pt][Cl] [Cisplatin, reference compound]",4.4 ± 1.2
2,"CC(N)C(O)CCCCCCCCCCCCCCC(=O)CCCCCCCC(O)C(C)N (stereo not shown) [Compound 2b, rhizochalinin]",21.4 ± 1.2
3,oceanin [Compound 4b],8.39 ± 1.39
4,rhizochalinin C [Compound 3b],26.4 ± 1.2

# Same assay, conditions: selectivity index versus nontumorigenic MCF12A
row,Compound,SI (MCF7)
1,"N.N.[Cl][Pt][Cl] [Cisplatin, reference compound]",2.5
2,"C[C@@H](N)[C@H](O)CCCCCCCC(=O)CCCCCCCCCCCCCC[C@@H](O[C@@H]1O[C@H](CO)[C@H](O)[C@H](O)[C@H]1O)[C@@H](C)N [Compound 2, rhizochalin]",1.8
3,"CC(N)C(O)CCCCCCCCCCCCCCC(=O)CCCCCCCC(O)C(C)N (stereo not shown) [Compound 2b, rhizochalinin]",1.0
4,oceanin [Compound 4b],7.9
5,rhizochalinin C [Compound 3b],1.1

# Tested on: S. aureus ATCC 12600
# Assay: Time-kill kinetics, S. aureus
# Type: cell-based, Staphylococcus aureus
# Settings: at 1x and 4x MICs, up to 5 h
# Method in brief: as §3
row,Compound,"Bactericidal endpoint, S. aureus, in words"
1,"CO[C@@H]1[C@@H](OC(N)=O)[C@@H](O)[C@H](Oc2ccc3c(O)c(NC(=O)c4ccc(O)c(CC=C(C)C)c4)c(=O)oc3c2C)OC1(C)C [Novobiocin, reference compound]",did not achieve bactericidal endpoints

# Tested on: P. aeruginosa ATCC 27853
# Assay: Antibacterial resazurin assay, P. aeruginosa
# Type: cell-based, Pseudomonas aeruginosa
# Settings: Pseudomonas aeruginosa, ATCC27853, 6 h, read-out: MIC P. aeruginosa
# Method in brief: as §1
row,Compound,MIC [µM]
1,"C[C@@H](N)[C@H](O)CCCCCCCC(=O)CCCCCCCCCCCCCC[C@@H](O[C@@H]1O[C@H](CO)[C@H](O)[C@H](O)[C@H]1O)[C@@H](C)N [Compound 2, rhizochalin]",3.84 ± 0.82
2,"CCn1cc(C(=O)O)c(=O)c2ccc(C)nc21 [Nalidixic acid, reference compound]",0.17 ± 0.01

# Same assay, conditions: resazurin, 6 h; mean ± SD
row,Compound,MIC P. aeruginosa [µM]
1,"CC(N)C(O)CCCCCCCCCCCCCCC(=O)CCCCCCCC(O)C(C)N (stereo not shown) [Compound 2b, rhizochalinin]",>50
2,oceanin [Compound 4b],>50
3,pentaperbenzoyl oceanin [Compound 4c],>50
4,pentaperbenzoyl rhizochalinin C [Compound 3c],>50
5,rhizochalinin C [Compound 3b],>50
6,tetraperbenzoyl rhizochalinin [Compound 2c],>50

# Tested on: HeLa cells
# Assay: Cytotoxicity against HeLa cells
# Type: cell-based
# Settings: Homo sapiens, read-out: IC50 HeLa cell
row,Compound,IC50 [µM]
1,"C[C@@H](N)[C@H](O)CCCCCCCC(=O)CCCCCCCCCCCCCC[C@@H](O[C@@H]1O[C@H](CO)[C@H](O)[C@H](O)[C@H]1O)[C@@H](C)N [Compound 2, rhizochalin]",7.11

# Tested on: S. aureus ATCC 12600
# Assay: Antibacterial resazurin assay, S. aureus
# Type: cell-based, Staphylococcus aureus
# Settings: Staphylococcus aureus, ATCC12600, 6 h, read-out: MIC S. aureus
# Method in brief: as §1
row,Compound,MIC [µM]
1,"C[C@@H](N)[C@H](O)CCCCCCCC(=O)CCCCCCCCCCCCCC[C@@H](O[C@@H]1O[C@H](CO)[C@H](O)[C@H](O)[C@H]1O)[C@@H](C)N [Compound 2, rhizochalin]",3.64 ± 0.47
2,"CO[C@@H]1[C@@H](OC(N)=O)[C@@H](O)[C@H](Oc2ccc3c(O)c(NC(=O)c4ccc(O)c(CC=C(C)C)c4)c(=O)oc3c2C)OC1(C)C [Novobiocin, reference compound]",0.002 ± 0.002

# Same assay, conditions: resazurin, 6 h; mean ± SD
row,Compound,MIC S. aureus [µM]
1,oceanin [Compound 4b],>50
2,pentaperbenzoyl oceanin [Compound 4c],>50
3,pentaperbenzoyl rhizochalinin C [Compound 3c],>50
4,rhizochalinin C [Compound 3b],>50
5,tetraperbenzoyl rhizochalinin [Compound 2c],>50

# Tested on: MDA‐MB‐231 triple‐negative breast cancer (TNBC) cell line
# Assay: Resazurin cytotoxicity assay, MDA-MB-231
# Type: cell-based
# Settings: Homo sapiens, MDA-MB-231, 96 h, read-out: IC50 MDA‐MB231
# Method in brief: as §2
row,Compound,IC50 [µM]
1,"C[C@@H](N)[C@H](O)CCCCCCCC(=O)CCCCCCCCCCCCCC[C@@H](O[C@@H]1O[C@H](CO)[C@H](O)[C@H](O)[C@H]1O)[C@@H](C)N [Compound 2, rhizochalin]",4.59 ± 1.22

# Same assay, conditions: read-out: IC50 MDA‐MB231; resazurin, 96 h; mean ± SD (n = 3)
row,Compound,IC50 [µM]
1,"N.N.[Cl][Pt][Cl] [Cisplatin, reference compound]",18.1 ± 1.2
2,"CC(N)C(O)CCCCCCCCCCCCCCC(=O)CCCCCCCC(O)C(C)N (stereo not shown) [Compound 2b, rhizochalinin]",6.78 ± 1.3
3,oceanin [Compound 4b],6.36 ± 1.4
4,rhizochalinin C [Compound 3b],6.78 ± 1.2

# Same assay, conditions: selectivity index versus nontumorigenic MCF12A
row,Compound,SI (MDA‐MB231)
1,"N.N.[Cl][Pt][Cl] [Cisplatin, reference compound]",0.6
2,"C[C@@H](N)[C@H](O)CCCCCCCC(=O)CCCCCCCCCCCCCC[C@@H](O[C@@H]1O[C@H](CO)[C@H](O)[C@H](O)[C@H]1O)[C@@H](C)N [Compound 2, rhizochalin]",1.0
3,"CC(N)C(O)CCCCCCCCCCCCCCC(=O)CCCCCCCC(O)C(C)N (stereo not shown) [Compound 2b, rhizochalinin]",3.1
4,oceanin [Compound 4b],10.4
5,rhizochalinin C [Compound 3b],4.3

# Tested on: nontumorigenic breast epithelial cell line MCF12A
# Assay: Resazurin cytotoxicity assay, MCF12A
# Type: cell-based
# Settings: Homo sapiens, MCF-12A, 96 h, read-out: IC50 MCF12A
# Method in brief: as §2
row,Compound,IC50 [µM]
1,"C[C@@H](N)[C@H](O)CCCCCCCC(=O)CCCCCCCCCCCCCC[C@@H](O[C@@H]1O[C@H](CO)[C@H](O)[C@H](O)[C@H]1O)[C@@H](C)N [Compound 2, rhizochalin]",4.25 ± 1.28
